# MC4R antag cAMP: antagonists of human melanocortin 4 receptor (MC4R); P32245; MC4R-expressing cells, MTII-stimulated cAMP, LANCE TR-FRET; 0.48% of 360,000 active; inhibition, % at 6.5 µM;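 active = inhibition above its plate's cutoff, the mean of tested wells on that plate plus 3 SD, cut at about 29% in these data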;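 also: 0% = Melanotan II alone and 100% = Melanotan II plus saturating MCL0020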
# Target sequence (P32245 whole entry, looked up): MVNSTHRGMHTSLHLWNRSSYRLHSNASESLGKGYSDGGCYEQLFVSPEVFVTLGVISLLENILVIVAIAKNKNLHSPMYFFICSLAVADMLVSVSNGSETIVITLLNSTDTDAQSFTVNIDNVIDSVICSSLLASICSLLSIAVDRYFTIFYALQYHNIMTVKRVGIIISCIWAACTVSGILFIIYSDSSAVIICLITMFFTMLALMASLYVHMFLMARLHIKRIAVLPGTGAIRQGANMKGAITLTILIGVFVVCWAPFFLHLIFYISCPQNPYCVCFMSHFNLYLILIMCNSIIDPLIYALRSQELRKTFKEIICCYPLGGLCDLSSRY
#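 Assay system: U2OS cells stably expressing human melanocortin 4 receptor (MC4R) / Dosing: 6.5 µM / Timing: compound 30 min, challenge 1 h, detection 1 h / Measured by: Eu-cAMP/anti-cAMP TR-FRET, emission 671 nm / Replicates: singlicate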
# TbMetRS inhib: Trypanosoma brucei MetRS inhibition | 0.4% of 360,000 active | inhibition, % at 11.9 µM | purified T. brucei MetRS, ATP depletion, Kinase-Glo luminescence;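 active = inhibition above a per-plate cutoff of the control wells' mean inhibition plus 3 SD, cut at about 5.5% in these data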;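 also: 0% = DMSO wells median and 100% = median of wells with control inhibitor compound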
#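 Dosing: 11.9 µM compound single dose, 0.9% DMSO; Assay system: purified T. brucei MetRS enzyme; Measured by: Kinase-Glo luciferase luminescence reporting remaining unconsumed ATP; Schedule: 15 min plus 2 h at 25 °C.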
# NLRP3 yeast inh: blocks the NALP3 inflammasome reconstituted in yeast. Yeast reconstituted NLRP3/ASC/caspase-1, beta-gal luminescence, 24 h. inhibition, % at 10 µM. 0.39% of 330,000 active. AID 2825;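 active = inhibition of 50% or more; inactive = inhibition below 50%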;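 also: plate controls were induced DMSO wells for no effect and uninduced yeast grown without galactose for full effect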
# Bfl-1 A1 inh: inhibitors of the anti-apoptotic protein A1, read as caspase activation; MEF A1-2A-BIM cells, Caspase-Glo 3/7 luminescence, 3 h; percent of clofoctol response, vehicle zero; caspase activation, % (concentration not given with the values); 0.066% of 330,000 active; AID 2462;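 active = over half of replicate activation scores above 10%, or exactly half above 10 with the replicate mean above 10; inconclusive = replicate mean below 10 yet half the replicates above 10; inactive = over half of replicates below 10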
# MC4R ag barr: activates human MC4R beta-arrestin recruitment; U2OS MC4R beta-arrestin complementation, luminescence; percent of melanotan II response, DMSO zero; activation, % at 8.9 µM; 0.98% of 360,000 active;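 active = activation above a per-plate cutoff, the mean activation of sample wells on that plate plus 3 SD, cut at about 8% in these data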
# NALP1 inh: inhibitors of NALP1 inflammasome in yeast; AID 2071; S. cerevisiae NALP1/ASC/caspase-1 growth, X-gal OD620, 72 h; inhibition, % at 10 µM; 0.61% of 280,000 active; in the data active = inhibition mostly above about 24%, no sharp cut-off; inactive = mostly below about 32%
# cAMP nonselect: U2OS forskolin cAMP inhibition counter-screen; 26% of 1,600 active; shares compounds with MC4R antag cAMP; inhibition, % at 6.5 µM; AID 602193; parental U2OS, LANCE TR-FRET;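 active = mean inhibition over triplicates above the low-control well mean plus 3 SD, set per campaign, cut at about 13% in these data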;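 also: signal is single emission at 671 nm which falls as cellular cAMP rises; 0% = forskolin-stimulated wells and 100% = buffer without forskolin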
# MC4R antag conf: human MC4R cAMP antagonism confirmation; shares compounds with MC4R antag cAMP; MC4R-expressing cells, MTII-stimulated cAMP, TR-FRET; inhibition, % at 6.5 µM; 27% of 1,600 active; AID 602195; in the data active = inhibition above about 29%;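 also: 0% = agonist stimulated wells alone and 100% = agonist stimulated wells plus saturating reference antagonist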
# * marks the source's active call; other numbers are inactive results; ? = inconclusive; . = no result shown. Hits are enriched below; roughly 2.5% of the tested compounds scored in any of these assays.
SMILES,MC4R antag cAMP,TbMetRS inhib,NLRP3 yeast inh,Bfl-1 A1 inh,MC4R ag barr,NALP1 inh,cAMP nonselect,MC4R antag conf
CCC1CCC(C(=O)NC(CCSC)C(=O)NCCc2ccc(S(N)(=O)=O)cc2)CC1 (stereo not drawn),-4,-2,6,1,-1,15,.,.
N#Cc1cccc(C(c2nnnn2CCc2ccccc2)N2CCN(C3CCCCC3)CC2)c1 (stereo not drawn),29*,0,-3,1,2,-8,3,3
COc1ccc(C(=O)Cc2cc(OC)c(OC)cc2[N+](=O)[O-])cc1,7,0,13,1,1,-2,.,.
Cc1cccc(Cc2nc3ccccc3[nH]2)c1,-6,2,.,.,-2,.,.,.
CSCCC(Nc1ncnc2ccc(Br)cc12)C(=O)O (stereo not drawn),31*,-1,15,0,0,-2,8,12
O=C(CSc1nnc(SCc2ccccc2Cl)s1)N/N=C/c1ccc(C(=O)O)cc1,13,-1,5,-3,2,12,.,.
CCOC(=O)Cc1csc(NC(=O)CSc2nnc(-c3ccc(NS(=O)(=O)CC)cc3)o2)n1,30*,0,6,0,0,.,-3,-19
CCOc1cc(/C=N/NC(=O)c2cc(-c3cccc(OC)c3)nc3ccccc23)ccc1O,18,0,0,0,-1,.,.,.
CCOCc1nc(N)nc(N)c1-c1cccc(Cl)c1,31*,0,.,.,-1,.,-1,0
COc1cc([N+](=O)[O-])ccc1NC(=O)NNC(=O)c1sccc1C,-5,0,13,-1,-5,4,.,.
O=C(COC(=O)c1cc(S(=O)(=O)N2CCCC2)ccc1O)Nc1ccc(F)cc1F,8,0,17,0,-3,.,.,.
N#Cc1ccc(-c2csc(NNC(=O)c3ccccc3)n2)cc1,2,-1,19,1,0,14,.,.
Cc1ccc(-c2csc3nc(-c4ccncc4)[nH]c(=O)c23)cc1,11,0,-6,0,5,.,.,.
Cc1cccc(N2CC(C(=O)Nc3ccc(S(=O)(=O)N4CCOCC4)cc3)CC2=O)c1 (stereo not drawn),30*,0,6,1,2,2,1,5
COc1ccc(CN(C)C(=O)C(CCSC)NS(=O)(=O)c2ccc3c(c2)OCCO3)c(OC)c1OC (stereo not drawn),15,0,.,.,0,.,.,.
CCOC(=O)C1CCN(S(=O)(=O)c2ccc(CN3C(=O)c4cccnc4C3=O)cc2)CC1,0,-1,7,0,3,20,.,.
C[N+]1(CC2COC3(CCCCC3)O2)CCCC1 (stereo not drawn),-2,0,-14,0,0,30,.,.
O=C(CSc1ccc(Cl)cc1)Nc1cccc(-c2nc3ccccc3[nH]2)c1,5,0,6,0,7,16,.,.
N#Cc1c(-c2ccccc2)cc(C2CC2)nc1SCC(=O)O,22,0,9,1,-2,21,.,.
O=C(O)c1ccc(/C=C2\COc3ccccc3C2=O)cc1,36*,0,11,-3,-3,17,5,6
CCCNC(=O)CCc1c(C)nc2nc(-c3cc(OC)cc(OC)c3)nn2c1C,-4,-1,16,2,-1,-7,.,.
CN1OCC(S(=O)(=O)c2ccccc2)C1c1ccccc1 (stereo not drawn),4,-1,-2,0,-2,2,.,.
O=C(Cc1cccc2ccccc12)N1CCN(c2ncccn2)CC1,30*,0,20,1,-1,10,2,-2
O=C(c1c[nH]c2ccccc12)C(O)C(c1ccccc1)N1CCOCC1 (stereo not drawn),1,1,-8,0,-1,-7,.,.
COC(=O)C[C@H]1N(S(=O)(=O)c2ccc(C)cc2)C(C(C)C)CC1(C(=O)OC)C(=O)OC (stereo partly drawn),.,-1,.,.,.,.,.,.
SMILES,MC4R antag cAMP,TbMetRS inhib,NLRP3 yeast inh,Bfl-1 A1 inh,MC4R ag barr,NALP1 inh,cAMP nonselect,MC4R antag conf
COCCN1C(=O)CSCC1(C)C(=O)Nc1ccc2c(c1)OCCO2 (stereo not drawn),.,0,.,.,.,.,.,.
COC(=O)CSc1ccc(C#N)c(SCC(=O)OC)c1,35*,0,-8,0,-1,26,17*,21
CC(C)Cn1c(N)c(C(=O)COC(=O)c2ccc([N+](=O)[O-])o2)c(=O)n(C)c1=O,35*,0,37,1,-2,7,10,19
CCOC(=O)c1c(NC(=O)C2c3ccccc3Oc3ccccc32)sc(C(N)=O)c1C,32*,-1,6,1,4,-12,6,22
O=S1(=O)CC(N2CCN(CCO)CC2)CN1Cc1cn(Cc2ccc(C(F)(F)F)cc2)nn1 (stereo not drawn),.,0,.,.,.,.,.,.
CCN(CC)CCNC(=O)c1cc(-c2ccc(Br)s2)nc2ccccc12,33*,0,12,-1,5,18,7,-9
O=C(CNC(=O)c1ccc(Br)o1)NCc1cccc(Cl)c1,7,2,5,0,0,18,.,.
CC(C)Nc1nc(Cl)nc(N(C#N)CN2C(=O)c3ccccc3S2(=O)=O)n1,46*,1,5,0,-2,18,14*,37*
COc1ccc(C(C(=O)NC(C)(C)C)N(C(=O)CCC(=O)Nc2cc(C)on2)c2ccccc2F)cc1 (stereo not drawn),30*,0,16,0,2,15,-1,-8
CC(OC(=O)c1cccc(N2C(=O)c3ccccc3C2=O)c1)C(=O)Nc1ccc(N(C)C)cc1 (stereo not drawn),33*,0,-1,0,0,33,-7,-15
C/C(=N\NC(=O)C1CC1)c1ccc(C)cc1C,10,0,6,1,-2,.,.,.
O=C1Nc2cccnc2N(C(=O)CCl)c2ccccc21,-5,1,10,1,-1,17,.,.
Cc1nc(SCCC(=O)O)c2ccccc2n1,54*,-1,-1,0,1,8,19*,34*
Cc1ccc(OC(=O)c2sc(Cl)nc2C)cc1C,36*,0,-3,-1,0,27,16*,37*
COC(=O)CSc1nc2ccccn2c(=O)c1C=O,31*,1,7,0,0,13,0,-10
CN(C)c1cc(C(F)(F)F)nc(-c2ccccn2)n1,-3,-1,-11,0,0,30,.,.
Cc1cc(F)ccc1S(=O)(=O)Nc1ccc(C(=O)N2CCCCCC2)cc1,6,0,14,2,-2,.,.,.
